Measurements from different studies.
Lines come from different studies, so protocols differ.
Target: Mitogen-activated protein kinase kinase kinase 9 (MAP3K9, Homo sapiens, UniProt P80192)

CO[C@@H]1[C@H](N(C)C(=O)c2ccccc2)C[C@H]2O[C@]1(C)n1c3ccccc3c3c4c(c5c6ccccc6n2c5c31)C(=O)NC4 — inhibition (enzyme activity; inhibitor; 1 µM): 90%
CN1CCN(C(=O)c2ccc(NC(=O)Nc3ccc(N(C)c4ccnc(Nc5ccc(CS(C)(=O)=O)cc5)n4)cc3)cc2)CC1 — remaining binding (binding; 1 µM): 86%
COc1ccc2oc(-c3ccc4nc(N)oc4c3)c/c(=N\c3ccccc3NC(=O)CCN)c2c1 — remaining binding (binding; 1 µM): 83%
C=CC(=O)N1CCC[C@@H](n2nc(-c3ccc(Oc4ccccc4)cc3)c3c(N)ncnc32)C1 — inhibition (enzyme activity; inhibitor; 1 µM): 4%
CCCCC(=O)Nc1ccc(-c2ccc3ncn(CCC)c(=O)c3c2)cn1 — remaining binding (binding; competition with immobilised ligand; 0.5 µM): 83%
N#Cc1ccc(NC(=O)Nc2ccccc2)cc1 — remaining binding (cell-free assay; competition with immobilised ligand; 25 µM): 100%
Cc1ccc(NC(=O)c2ccnc(C(F)(F)F)c2)cc1-c1cc(OCCO)nc(N2CCOCC2)c1 — remaining binding (binding; 1 µM): 100%
C#Cc1cc(-c2cc(Nc3nc(N[C@@H](C)c4ccc(F)cn4)ncc3Cl)n[nH]2)ccc1C=O — inhibition (enzyme activity; inhibitor; 0.2 µM): 59.8%
C#Cc1cnc(Nc2ccnc(CO)c2)nc1Nc1ccccc1S(C)(=O)=NC#N (stereo not drawn) — remaining signal (cell-free assay; 1 µM): 26%
